Measured values as given in ChEMBL document CHEMBL1153564 (Antimicrob Agents Chemother, 2008).
In brackets after ≈: the same amount, converted by molar mass. Activity calls are given as the source filed them. No cut-off for these calls is given here. Starred links: 1 amine or outer side, 2 acyl side, 3 side chain; linkers in the order of their positions; H or OH if unused. Positions of bridges follow the written chain, without caps; N, C: chain ends. Non-standard residues stand in square brackets, D forms with d. Residues, ends and D or L forms follow the SMILES beside them. *: point of attachment. pTerphenylCO(4''-OnC5H11) = CCCCCOc1ccc(-c2ccc(-c3ccc(C(=O)*)cc3)cc2)cc1; Orn(4R-OH,5R-OH) = O=C([C@H](C[C@@H](O)[C@@H](O)N[*:3])N[*:1])[*:2]; hTyr(3S-OH,4S-OH) = N[C@H](C(=O)O)[C@H](O)[C@@H](O)c1ccc(O)cc1; Pro(3S-OH,4S-Me) = C[C@H]1CN[C@H](C(=O)O)[C@H]1O; Hyp = O=C(O)[C@@H]1C[C@@H](O)CN1

Columns and labels:
[1] = system: Nakaseomyces glabratus; assay: Antifungal activity against Candida glabrata 5376 infected in neutropenic ICR/Swiss mouse candidiasis model assessed as reduction of […] in kidney at 5 mg/kg, ip administered 2 hrs postinfection as single dose measured within 1 to 4 hrs post dosing by time-kill assay; assay type: functional, organism-based; design: dose 5 mg/kg
Procedure, shortened: (§1)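 Neutropenic mice were infected i.v. and 2 h later given a single i.p. dose (1.25, 5 or 20 mg/kg). Groups of three treated and three control mice were killed at intervals over 96 h, and kidney CFU were counted on SDA (limit 100 CFU/ml). The post-antifungal effect is t − c: the time for a 1 log10 CFU/kidney increase once serum levels fall below the MIC in treated mice, minus the same time in controls.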

[2] = system: Nakaseomyces glabratus; assay: Antifungal activity against Candida glabrata 570 infected in neutropenic ICR/Swiss mouse candidiasis model assessed as dose required to maintain […] of 1.83 +/- 0.54 log10CFU per kidney administered intraperitoneally every 24 hrs up to 4 days measured per 24 hrs; assay type: functional
[3] = system: Nakaseomyces glabratus; assay: Antifungal activity against Candida glabrata 34341 infected in neutropenic ICR/Swiss mouse candidiasis model assessed as dose required to maintain […] of 1.83 +/- 0.54 log10CFU per kidney administered intraperitoneally every 24 hrs up to 4 days measured per 24 hrs; assay type: functional
[4] = system: Nakaseomyces glabratus; assay: Antifungal activity against Candida glabrata 5376 infected in neutropenic ICR/Swiss mouse candidiasis model assessed as suppression of fungal regrowth at 5 mg/kg, ip administered 2 hrs postinfection as single dose by time-kill assay; assay type: functional, organism-based; design: dose 5 mg/kg; procedure, shortened: as §1
[5] = system: Nakaseomyces glabratus; assay: Antifungal activity against Candida glabrata 5376 infected in neutropenic ICR/Swiss mouse candidiasis model assessed as prolongation of fungal growth suppression at 5 mg/kg, ip administered 2 hrs postinfection as single dose by time-kill assay; assay type: functional; conditions: route intraperitoneal; procedure, shortened: as §1
[6] = system: Serum; assay: Fraction unbound in Candida albicans K-1 infected neutropenic ICR/Swiss mouse serum at 5 mg/kg, ip administered 2 hrs postinfection as single dose; assay type: ADME, organism-based; design: dose 5 mg/kg, route intraperitoneal; conditions: in vivo
[7] = system: Candida albicans; assay: Antifungal activity against Candida albicans K-1 infected in neutropenic ICR/Swiss mouse candidiasis model assessed as […] burden per kidney administered intraperitoneally every 16 hrs up to 4 days measured per 96 hrs; assay type: functional; conditions: K-1, Kidney, ip
Procedure, shortened: (§2)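 Neutropenic mice were infected iv with C. albicans K-1 2 h before therapy. Total doses of 1.25, 5, 20, 80 and 320 mg/kg/96 h were split into 1, 2, 4 or 6 ip doses (q96h, q48h, q24h, q16h), three mice per regimen. Effect is the log10 CFU/kidney relative to untreated controls at 96 h. Static and 1-log doses were taken from a Hill model fit.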

[8] = system: Candida albicans; assay: Antifungal activity against Candida albicans K-1 infected in neutropenic ICR/Swiss mouse candidiasis model assessed as […] burden per kidney administered intraperitoneally every 48 hrs up to 4 days measured per 96 hrs; assay type: functional; conditions: K-1, Kidney, ip; procedure, shortened: as §2
[9] = system: Nakaseomyces glabratus; assay: Antifungal activity against Candida glabrata 5592 infected in neutropenic ICR/Swiss mouse candidiasis model assessed as dose required for 1-log10 reduction in […] per kidney administered intraperitoneally every 24 hrs up to 4 days measured per 24 hrs; assay type: functional
Procedure, shortened: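 Neutropenic mouse disseminated candidiasis, with i.p. therapy starting 2 h after i.v. infection. Five total doses of 0.078–20 mg/kg/24 h were given q24h for 4 days, three mice per dose. Kidney CFU were counted at the end and compared with untreated controls. The dose giving a 1 log10 CFU/kidney reduction was derived from the sigmoid Hill dose–effect model.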

[10] = system: Candida albicans; assay: Antifungal activity against Candida albicans 98-210 assessed as complete growth inhibition after 24 hrs by CLSI end point method; assay type: functional; conditions: 98-210, 24 h
Procedure, shortened: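 CLSI M27-A2 broth dilution. Two end points read against the drug-free control well: partial inhibition (CLSI end point) and complete inhibition. Run in duplicate on four separate occasions; value is the mean. Drug stock in DMSO, diluted in 0.9% NaCl.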

[11] = system: Candida albicans; assay: Antifungal activity against Candida albicans 98-17 infected in neutropenic ICR/Swiss mouse candidiasis model assessed as fungal count per kidney administered 2 hrs postinfection measured up to 48 hrs; assay type: functional
Procedure, shortened: (§3)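 Untreated neutropenic mice infected via the tail vein (inoculum about 6.1 log10 CFU/ml, 0.1 ml). Growth is the rise in kidney CFU over 48 h. Kidneys were homogenised, serially diluted 1:10 and plated on SDA for 24 h at 35°C. Mean of three mice.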

[12] = system: Candida tropicalis; assay: Antifungal activity against Candida tropicalis 98-234 infected in neutropenic ICR/Swiss mouse candidiasis model assessed as fungal count per kidney administered 2 hrs postinfection measured up to 48 hrs; assay type: functional
Procedure, shortened: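 Untreated neutropenic ICR/Swiss female mice infected iv via lateral tail vein (0.1 ml, 6.1 ± 0.51 log10 CFU/ml); kidneys homogenised, serially diluted 1:10 and plated on SDA, counted after 24 h at 35°C; growth in kidneys over 48 h, mean CFU per kidney of three mice, detection limit 100 CFU/ml.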

[13] = system: Nakaseomyces glabratus; assay: Antifungal activity against Candida glabrata 33616 infected in neutropenic ICR/Swiss mouse candidiasis model assessed as fungal count per kidney administered 2 hrs postinfection measured up to 48 hrs; assay type: functional
Procedure, shortened: (§4)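 Female ICR/Swiss mice (23–27 g) made neutropenic with cyclophosphamide s.c. (150 mg/kg day −4, 100 mg/kg day −1, 100 mg/kg day +2). Infected by tail vein with 0.1 ml inoculum (~6.1 log10 CFU/ml). Kidneys of untreated mice were homogenised and plated on SDA for 24 h at 35°C. Growth over 48 h is given as log10 CFU/kidney.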

[14] = system: Candida albicans; assay: Antifungal activity against Candida albicans K-1 infected in neutropenic ICR/Swiss mouse candidiasis model assessed as fungal count per kidney administered 2 hrs postinfection measured up to 48 hrs; assay type: functional; procedure, shortened: as §3
[15] = system: Nakaseomyces glabratus; assay: Antifungal activity against Candida glabrata 37661 infected in neutropenic ICR/Swiss mouse candidiasis model assessed as fungal count per kidney administered 2 hrs postinfection measured up to 48 hrs; assay type: functional; procedure, shortened: as §4
[16] = Elimination half life in serum of neutropenic ICR/Swiss mouse candidiasis model at 20 mg/kg, ip by reverse-phase high-pressure liquid chromatography; assay type: ADME, organism-based; design: dose 20 mg/kg, route intraperitoneal; conditions: read-out: beta t1/2 (converted)
Procedure, shortened: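 Infected neutropenic ICR/Swiss mice given single ip doses (5, 20 or 80 mg/kg; 0.2 ml); serum from three isoflurane-anaesthetised mice at 1, 4, 8, 12, 24 and 48 h, stored at −80°C, assayed by reverse-phase HPLC with fluorescence detection, loratadine internal standard, linear 10–50,000 ng/ml. Noncompartmental analysis; half-life by nonlinear least squares.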

[17] = system: Candida albicans; assay: Antifungal activity against Candida albicans K-1 infected in neutropenic ICR/Swiss mouse candidiasis model assessed as reduction of […] in kidney at 20 mg/kg, ip administered 2 hrs postinfection as single dose measured after 96 hrs post dosing by time-kill assay; assay type: functional, organism-based; design: dose 20 mg/kg
Procedure, shortened: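 Single ip dose (20, 5 or 1.25 mg/kg) given 2 h after iv infection of neutropenic mice with K-1. Three treated and three control mice were sampled at intervals over 96 h for kidney CFU. PAFE is the time for treated burden to rise 1 log10 after serum levels fall below MIC, minus the same time in controls. Free drug was taken as 1%.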

[18] = system: Nakaseomyces glabratus; assay: Antifungal activity against Candida glabrata 5376 infected in neutropenic ICR/Swiss mouse candidiasis model assessed as dose required to maintain […] of 3.71 +/- 0.21 log10CFU per kidney administered intraperitoneally every 24 hrs up to 4 days measured per 96 hrs

CCCCCOc1ccc(-c2ccc(-c3ccc(C(=O)N[C@H]4C[C@@H](O)[C@@H](O)NC(=O)[C@@H]5[C@@H](O)[C@@H](C)CN5C(=O)[C@H]([C@@H](C)O)NC(=O)[C@H]([C@H](O)[C@@H](O)c5ccc(O)cc5)NC(=O)[C@@H]5C[C@@H](O)CN5C(=O)[C@H]([C@@H](C)O)NC4=O)cc3)cc2)cc1 [ANIDULAFUNGIN] ({pTerphenylCO(4''-OnC5H11)}-[Orn(4R-OH,5R-OH)]T[Hyp][hTyr(3S-OH,4S-OH)]T[Pro(3S-OH,4S-Me)]; lactam 1-C)
Activity [1]: Active | Activity [2]: 1.97 mg/kg | Activity [3]: 6.9 mg/kg | Activity [4]: Active | Activity [5]: 19 h | Fu [6]: 1% | ED50 [7]: 8.74 mg/kg | ED50 [8]: 3.14 mg/kg | Activity [9]: 11.8 mg/kg | MIC [10]: 0.06 µg/mL (≈ 0.0526 µM) | log10cfu [11]: 4.3 | log10cfu [12]: 3.84 | log10cfu [13]: 1.81 | log10cfu [14]: 4 | log10cfu [15]: 0.96 | half-life [16]: 14.7 h | Activity [17]: Active | Activity [18]: 17.6 mg/kg
